Reference: ChEMBL document CHEMBL3045731, “Facile synthesis and herbicidal evaluation of 4H-3,1-benzoxazin-4-ones and 3H-quinazolin-4-ones with 2-phenoxymethyl substituents” (Molecules, 2012)

Assays:
Brassica napus [1] = assay: Herbicidal activity against Brassica napus (oilseed rape) assessed as inhibition of root elongation after 5 days by petri dish culture method; assay type: functional, organism-based
Brassica napus [2] = assay: Herbicidal activity against Brassica napus (oilseed rape) assessed as inhibition of stalk growth at 1 mg/L after 5 days by petri dish culture method relative to control; assay type: functional; settings: 120 h, read-out: GI
How it was run: (§1)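 Test solutions were made in DMF, emulsified with Tween 80, and diluted with water, then added to Petri dishes lined with two filter papers. Twenty rape and twenty barnyard grass seeds were incubated 5 days at 23 ± 1 °C, 60 ± 5% humidity, 10 Klux, 12 h/day light. Mean length of 10 roots and 10 stems gave percent inhibition versus distilled-water controls.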

Brassica napus [3] = assay: Herbicidal activity against Brassica napus (oilseed rape) assessed as inhibition of stalk growth at 10 mg/L after 5 days by petri dish culture method relative to control; assay type: functional; settings: 120 h, read-out: GI; how it was run: as §1
Echinochloa crus-galli [4] = assay: Herbicidal activity against Echinochloa crus-galli (barnyard grass) assessed as inhibition of stalk growth at 1 mg/L after 5 days by petri dish culture method relative to control; assay type: functional; settings: 120 h, read-out: GI; how it was run: as §1
Echinochloa crus-galli [5] = assay: Herbicidal activity against Echinochloa crus-galli (barnyard grass) assessed as inhibition of stalk growth at 10 mg/L after 5 days by petri dish culture method relative to control; assay type: functional; settings: 120 h, read-out: GI; how it was run: as §1
Brassica napus [6] = assay: Herbicidal activity against Brassica napus (oilseed rape) assessed as inhibition of root growth at 1 mg/L after 5 days by petri dish culture method relative to control; assay type: functional; settings: 120 h, read-out: GI; how it was run: as §1
Brassica napus [7] = assay: Herbicidal activity against Brassica napus (oilseed rape) assessed as inhibition of root growth at 10 mg/L after 5 days by petri dish culture method relative to control; assay type: functional; settings: 120 h, read-out: GI; how it was run: as §1
Echinochloa crus-galli [8] = assay: Herbicidal activity against Echinochloa crus-galli (barnyard grass) assessed as inhibition of root growth at 1 mg/L after 5 days by petri dish culture method relative to control; assay type: functional; settings: 120 h, read-out: GI; how it was run: as §1
Echinochloa crus-galli [9] = assay: Herbicidal activity against Echinochloa crus-galli (barnyard grass) assessed as inhibition of root growth at 10 mg/L after 5 days by petri dish culture method relative to control; assay type: functional; settings: 120 h, read-out: GI; how it was run: as §1

Nn1c(COc2ccc(Cl)cc2Cl)nc2ccccc2c1=O
IC50 (Brassica napus [1]): 224.37 µmol

O=c1oc(COc2ccc(Cl)cc2)nc2ccccc12
IC50 (Brassica napus [1]): 30.37 µmol

O=c1oc(COc2ccc(Cl)cc2Cl)nc2ccccc12
IC50 (Brassica napus [1]): 10.34 µmol

O=c1oc(COc2ccc(Cl)cc2Cl)nc2ccc(Cl)cc12
IC50 (Brassica napus [1]): 10.73 µmol

COc1ccc(Cl)cc1Cl
inhibition of growth at 1 µg/mL (Brassica napus [2]): 89.1% | inhibition of growth at 10 µg/mL (Brassica napus [3]): 93.6% | inhibition of growth at 1 µg/mL (Echinochloa crus-galli [4]): 45.5% | inhibition of growth at 10 µg/mL (Echinochloa crus-galli [5]): 76.2% | IC50 (Brassica napus [1]): 6.06 µmol | inhibition of growth at 1 µg/mL (Brassica napus [6]): 91% | inhibition of growth at 10 µg/mL (Brassica napus [7]): 100% | inhibition of growth at 1 µg/mL (Echinochloa crus-galli [8]): 67.3% | inhibition of growth at 10 µg/mL (Echinochloa crus-galli [9]): 99.1%

COc1cc2nc(COc3ccc(Cl)cc3)oc(=O)c2cc1OC
IC50 (Brassica napus [1]): 80.14 µmol

O=c1oc(COc2ccc(Cl)cc2)nc2ccc(Cl)cc12
IC50 (Brassica napus [1]): 22.32 µmol

O=c1oc(COc2ccc(Cl)cc2Cl)nc2cccc(Cl)c12
IC50 (Brassica napus [1]): 43.54 µmol

Cn1c(COc2ccc(Cl)cc2Cl)nc2c(Cl)cccc2c1=O
inhibition of growth at 1 µg/mL (Brassica napus [2]): -8.8% | inhibition of growth at 10 µg/mL (Brassica napus [3]): -2.4% | inhibition of growth at 1 µg/mL (Echinochloa crus-galli [4]): 1.4% | inhibition of growth at 10 µg/mL (Echinochloa crus-galli [5]): 0% | inhibition of growth at 1 µg/mL (Brassica napus [6]): 32.3% | inhibition of growth at 10 µg/mL (Brassica napus [7]): 44.5% | inhibition of growth at 1 µg/mL (Echinochloa crus-galli [8]): 12.3% | inhibition of growth at 10 µg/mL (Echinochloa crus-galli [9]): 34.6%

COc1cc2nc(COc3ccc(Cl)cc3Cl)n(N)c(=O)c2cc1OC
IC50 (Brassica napus [1]): 167.59 µmol

Nn1c(COc2ccc(Cl)cc2Cl)nc2c(Cl)cccc2c1=O
inhibition of growth at 1 µg/mL (Brassica napus [2]): 92.3% | inhibition of growth at 10 µg/mL (Brassica napus [3]): 95.7% | inhibition of growth at 1 µg/mL (Echinochloa crus-galli [4]): -7.2% | inhibition of growth at 10 µg/mL (Echinochloa crus-galli [5]): 38.1% | IC50 (Brassica napus [1]): 27.23 µmol | inhibition of growth at 1 µg/mL (Brassica napus [6]): 93.6% | inhibition of growth at 10 µg/mL (Brassica napus [7]): 98.2% | inhibition of growth at 1 µg/mL (Echinochloa crus-galli [8]): 24.3% | inhibition of growth at 10 µg/mL (Echinochloa crus-galli [9]): 68.5%

O=c1oc(COc2ccc(Cl)cc2Cl)nc2cc(Cl)ccc12
IC50 (Brassica napus [1]): 11.05 µmol

O=c1oc(COc2ccc(Cl)cc2)nc2cccc(Cl)c12
IC50 (Brassica napus [1]): 138.24 µmol

Cn1c(COc2ccc(Cl)cc2)nc2cccc(Cl)c2c1=O
IC50 (Brassica napus [1]): 201.13 µmol

COc1cc2nc(COc3ccc(Cl)cc3Cl)oc(=O)c2cc1OC
IC50 (Brassica napus [1]): 142.22 µmol
